# Test results published in ChEMBL document CHEMBL5214897, “Modular Design of Membrane-Active Antibiotics: From Macromolecular Antimicrobials to Small Scorpionlike Peptidomimetics” (J Med Chem, 2021).
# Activity calls are given as the source filed them. No cut-off for these calls is given here.
# Assays:
# Staphylococcus aureus [1] = assay: Antibacterial activity against methicillin-resistant Staphylococcus aureus assessed as bacterial growth inhibition incubated for 16 hrs by microplate reader assay; type: functional
# In short: (§1)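 Strains grown in TSB at 37 °C for 16 h with shaking, subcultured 6 h to mid-log. 10^6 CFU/mL bacteria mixed 1:1 with compound over 0.75 to 25 μg/mL. Incubated at 37 °C for 16 h; MIC read on a microplate reader.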
# Escherichia coli = assay: Antibacterial activity against Escherichia coli assessed as bacterial growth inhibition incubated for 16 hrs by microplate reader assay; type: functional
# In short: (§2)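 Strains E. coli ATCC 25922, K. pneumoniae ATCC 13383, P. aeruginosa ATCC 27853 grown in TSB at 37 °C for 16 h with shaking, subcultured 6 h to mid-log.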
# [2] = Hemolytic activity in human RBC assessed as hemolysis incubated for 1 hr by microplate reader assay; type: toxicity, cell-based, Erythrocyte; details: human red blood cells (erythrocytes)
# In short: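 Fresh human erythrocytes washed in 1× PBS (700 g, 10 min), made to 5% suspension, mixed 1:1 with compound (250 to 1.95 µg/mL), 37 °C for 1 h. After centrifugation, supernatant diluted in PBS and A540 read; 2% Triton-100 = 100%, PBS = 0%; HC50 derived from % hemolysis.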
# [3] = test system: Staphylococcus epidermidis; assay: Antibacterial activity against methicillin-resistant Staphylococcus epidermidis assessed as bacterial growth inhibition incubated for 16 hrs by microplate reader assay; type: functional; in short: as §1
# Enterococcus faecalis = assay: Antibacterial activity against vancomycin-resistant Enterococcus faecalis assessed as bacterial growth inhibition incubated for 16 hrs by microplate reader assay; type: functional; in short: as §1
# Pseudomonas aeruginosa = assay: Antibacterial activity against Pseudomonas aeruginosa assessed as bacterial growth inhibition incubated for 16 hrs by microplate reader assay; type: functional; in short: as §2
# Klebsiella pneumoniae = assay: Antibacterial activity against Klebsiella pneumoniae assessed as bacterial growth inhibition incubated for 16 hrs by microplate reader assay; type: functional; in short: as §2
# [4] = Therapeutic index, ratio of HC50 for Hemolytic activity in human RBC to MIC for Antibacterial activity against methicillin-resistant Staphylococcus aureus; type: toxicity
# Staphylococcus aureus [5] = assay: Antibacterial activity in ICR mouse infected with methicillin-resistant Staphylococcus aureus assessed as presence of erythema at 5 mg/ml,sc measured after 48 hrs; type: functional, organism-based
# In short: (§3)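 Female ICR mice (16–20 g), anaesthetised and dorsum shaved. Subcutaneous abscess made with 100 μL MRSA at 1×10^8 CFU/mL. After 30 min, 100 μL of compound in sterile PBS (0.5 or 5 mg/mL) injected into the infection site; PBS controls. At 48 h: skin imaged, abscess bacteria plate-counted, H&E histology, IL-6 and TNF-α measured in skin homogenate by ELISA.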
# Staphylococcus aureus [6] = assay: Antibacterial activity in ICR mouse infected with methicillin-resistant Staphylococcus aureus assessed as reduction in skin inflammatory cells at 5 mg/ml,sc measured after 48 hrs by H and E staining based analysis; type: functional, organism-based; in short: as §3
# Staphylococcus aureus [7] = assay: Antibacterial activity in ICR mouse infected with methicillin-resistant Staphylococcus aureus assessed as reduction in TNF-alpha level at 5 mg/ml,sc measured after 48 hrs by ELISA assay; type: functional, organism-based; in short: as §3
# Staphylococcus aureus [8] = assay: Antibacterial activity in ICR mouse infected with methicillin-resistant Staphylococcus aureus assessed as reduction in IL-6 level at 5 mg/ml,sc measured after 48 hrs by ELISA assay; type: functional, organism-based; in short: as §3
# Staphylococcus aureus [9] = assay: Antibacterial activity in ICR mouse infected with methicillin-resistant Staphylococcus aureus assessed as reduction in microbial burden at 5 mg/ml,sc measured after 48 hrs; type: functional; parameters: scale not given: the % may be the effect or the level left; in short: as §3
# Staphylococcus aureus [10] = assay: Antibacterial activity in ICR mouse infected with methicillin-resistant Staphylococcus aureus assessed as reduction in colony growth at 5 mg/ml,sc measured after 48 hrs; type: functional; in short: as §3
# [11] = Toxicity in ICR mouse infected with methicillin-resistant Staphylococcus aureus assessed as histopathological abnormalities in liver at […],sc measured after 48 hrs by H and E staining based assay; type: organism-based; details: in vivo
# In short: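 MRSA abscess model in female ICR mice: 100 μL compound in PBS (0.5 or 5 mg/mL) injected subcutaneously at the infection site 30 min after inoculation. Major organs harvested and examined by H&E staining for systemic toxicity.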
SMILES,MIC (Staphylococcus aureus [1]) [µg/mL],MIC (Escherichia coli) [µg/mL],HC50 at 1 h [2] [µg/mL],MIC [3] [µg/mL],MIC (Enterococcus faecalis) [µg/mL],MIC (Pseudomonas aeruginosa) [µg/mL],MIC (Klebsiella pneumoniae) [µg/mL],selectivity ratio [4],Activity (Staphylococcus aureus [5]),Activity (Staphylococcus aureus [6]),Activity (Staphylococcus aureus [7]),Activity (Staphylococcus aureus [8]),Activity (Staphylococcus aureus [9]) [%],Activity (Staphylococcus aureus [10]) [log10CFU/ml],Activity [11]
CCCCCCCC(=O)NCCNC(=O)c1cc(NC(=O)CN(C[C@@H](N)CCCCN)C(=O)c2ccc(Cl)cc2)cc(NC(=O)CN(C[C@@H](N)CCCCN)C(=O)c2ccc(Cl)cc2)c1,> 25,> 25,> 250,,,,,,,,,,,,
CCCCCCNC(=O)c1cc(NC(=O)CN(C[C@@H](N)CCCCN)C(=O)CC23CC4CC(CC(C4)C2)C3)cc(NC(=O)CN(C[C@@H](N)CCCCN)C(=O)CC23CC4CC(CC(C4)C2)C3)c1,2,9,125,2,2,4.5,9,62.5,,,,,,,
CCCCCCCCCCCC(=O)NCCNC(=O)c1cc(NC(=O)CN(C[C@@H](N)CCCCN)C(=O)CCCCCCC)cc(NC(=O)CN(C[C@@H](N)CCCCN)C(=O)CCCCCCC)c1,4.5,> 25,> 250,9,> 25,> 25,> 25,> 55.5,,,,,,,
CCCCCCCC(=O)NCCNC(=O)c1cc(NC(=O)CN(C[C@@H](N)CCCCN)C(=O)c2cccc(Cl)c2)cc(NC(=O)CN(C[C@@H](N)CCCCN)C(=O)c2cccc(Cl)c2)c1,> 25,> 25,> 250,,,,,,,,,,,,
CCCCCCCC(=O)NCCNC(=O)c1cc(NC(=O)CN(C[C@@H](N)CCCCN)C(=O)CCCCC)cc(NC(=O)CN(C[C@@H](N)CCCCN)C(=O)CCCCC)c1,> 25,> 25,> 250,,,,,,,,,,,,
CCCCCCCC(=O)NCCNC(=O)c1cc(NC(=O)CN(C[C@@H](N)CCCCN)C(=O)c2ccc(-c3ccccc3)cc2)cc(NC(=O)CN(C[C@@H](N)CCCCN)C(=O)c2ccc(-c3ccccc3)cc2)c1,4.5,9,> 250,4.5,4.5,4.5,> 25,> 55.5,,,,,,,
CCCCCCCCCCCC(=O)NCCNC(=O)c1cc(NC(=O)CN(C[C@@H](N)CCCCN)C(=O)CC23CC4CC(CC(C4)C2)C3)cc(NC(=O)CN(C[C@@H](N)CCCCN)C(=O)CC23CC4CC(CC(C4)C2)C3)c1,4.5,> 25,250,4.5,4.5,> 25,> 25,55.5,,,,,,,
CCCCCCCC(=O)NCCNC(=O)c1cc(NC(=O)CN(C[C@@H](N)CCCCN)C(=O)CC23CC4CC(CC(C4)C2)C3)cc(NC(=O)CN(C[C@@H](N)CCCCN)C(=O)CC23CC4CC(CC(C4)C2)C3)c1,2,4.5,> 250,2,4.5,4.5,4.5,> 125,,,,,,,
CCCCCCCC(=O)NCCNC(=O)c1cc(NC(=O)CN(C[C@@H](N)CCCCN)C(=O)CCCCCCC)cc(NC(=O)CN(C[C@@H](N)CCCCN)C(=O)CCCCCCC)c1,4.5,4.5,> 250,4.5,4.5,4.5,> 25,> 55.5,,,,,,,
CCCCCCCCNC(=O)c1cc(NC(=O)CN(C[C@@H](N)CCCCN)C(=O)CC23CC4CC(CC(C4)C2)C3)cc(NC(=O)CN(C[C@@H](N)CCCCN)C(=O)CC23CC4CC(CC(C4)C2)C3)c1,2,9,125,4.5,4.5,19,9,62.5,,,,,,,
CCCCCCCCCC(=O)NCCNC(=O)c1cc(NC(=O)CN(C[C@@H](N)CCCCN)C(=O)CC23CC4CC(CC(C4)C2)C3)cc(NC(=O)CN(C[C@@H](N)CCCCN)C(=O)CC23CC4CC(CC(C4)C2)C3)c1,1,19,> 250,2,4.5,2,4.5,> 250,,,,,,,
CCCCCCCCCCNC(=O)c1cc(NC(=O)CN(C[C@@H](N)CCCCN)C(=O)CC23CC4CC(CC(C4)C2)C3)cc(NC(=O)CN(C[C@@H](N)CCCCN)C(=O)CC23CC4CC(CC(C4)C2)C3)c1,2,> 25,125,9,2,> 25,> 25,62.5,,,,,,,
O=C(O)c1cn(C2CC2)c2cc(N3CCNCC3)c(F)cc2c1=O [CIPROFLOXACIN],0.24,,,0.45,0.9,0.45,0.9,,Active,Active,Active,Active,81.1,0.7,Toxic
CCCCCCCCCCCC(=O)NCCNC(=O)c1cc(NC(=O)CNC[C@@H](N)CCCCN)cc(NC(=O)CNC[C@@H](N)CCCCN)c1,> 25,> 25,> 250,,,,,,,,,,,,
CCCCCCCC(=O)NCCNC(=O)c1cc(NC(=O)CN(C[C@@H](N)CCCCN)C(=O)Cc2cccc3ccccc23)cc(NC(=O)CN(C[C@@H](N)CCCCN)C(=O)Cc2cccc3ccccc23)c1,9,4.5,> 250,9,> 25,> 25,4.5,> 27.8,,,,,,,
